The list is not random: actives were taken first. Their share in the collection is about 1.2%.
ABHD5-PLIN5 inh: ABHD5-PLIN5 protein interaction inhibition | Q00G26+Q8WTS1 | Split G. princeps luciferase complementation, luminescence, 4 h | inhibition, % at 4 µM | hit rate 0.78% among 360,000 | AID 602281;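 active means inhibition above the mean inhibition across every tested compound plus 3 SD, cut at about 22% in these data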
FN deposition inh: fibronectin deposition inhibition. hit rate 0.086% among 350,000. AH1F fibroblasts, Alexa488-fibronectin deposition fluorescence, overnight. inhibition, % at 12.6 µM;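 active means mean inhibition across replicates of 30% or more, regardless of how many single replicates reach that level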
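Measured by – fluorescence 485/525 nm · System – AH1F fibroblast monolayer, labelled fibronectin deposition · Amount – 10000 cells per well · Buffer or medium – serum-reduced DMEM (2% serum) · Doses – single dose, pinned · Also added – fluorescent fibronectin at 24 nM final · Schedule – 1 h cell attachment, overnight exposure to compound and label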
APOBEC3A inh: human APOBEC3A DNA deaminase inhibition; recombinant A3A, FAM/TAMRA ssDNA deamination fluorescence; inhibition, % at 20 µM; hit rate 0.41% among 330,000;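 active means at least 40% inhibition at 20 µM here, with at most 30% in a related deaminase screen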
APOBEC3G inh: blocks human APOBEC3G single-stranded DNA deamination; Q9HC16; recombinant A3G, ssDNA deamination FAM/TAMRA fluorescence; inhibition, % at 20 µM; hit rate 0.28% among 330,000; AID 493012;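 active means inhibition of at least 40% at 20 µM, with no more than 30% in the related APOBEC3A deaminase screen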
ABHD5 PLIN5 conf: confirmation of human ABHD5-PLIN5 interaction inhibitors; shares compounds with ABHD5-PLIN5 inh; biochemical ABHD5-PLIN5 interaction, luminescence; inhibition, % at 4 µM; hit rate 67% among 2,200; AID 651612; in the data active means inhibition above about 23%
HNF4 counter: active in HNF4 split-luciferase counter-screen for ABHD5-PLIN5 inhibitors; AID 651674; shares compounds with ABHD5-PLIN5 inh; hit rate 77% among 2,200; HNF4 dimerization, luminescence, biochemical; inhibition, % at 4 µM;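 active means mean inhibition across replicate wells exceeding the computed hit threshold, cut at about 13% in these data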;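 further: light from luciferase halves that rejoin when HNF4 fusion proteins dimerize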
Target sequence (P41235 whole entry, looked up, the tested form may be a part): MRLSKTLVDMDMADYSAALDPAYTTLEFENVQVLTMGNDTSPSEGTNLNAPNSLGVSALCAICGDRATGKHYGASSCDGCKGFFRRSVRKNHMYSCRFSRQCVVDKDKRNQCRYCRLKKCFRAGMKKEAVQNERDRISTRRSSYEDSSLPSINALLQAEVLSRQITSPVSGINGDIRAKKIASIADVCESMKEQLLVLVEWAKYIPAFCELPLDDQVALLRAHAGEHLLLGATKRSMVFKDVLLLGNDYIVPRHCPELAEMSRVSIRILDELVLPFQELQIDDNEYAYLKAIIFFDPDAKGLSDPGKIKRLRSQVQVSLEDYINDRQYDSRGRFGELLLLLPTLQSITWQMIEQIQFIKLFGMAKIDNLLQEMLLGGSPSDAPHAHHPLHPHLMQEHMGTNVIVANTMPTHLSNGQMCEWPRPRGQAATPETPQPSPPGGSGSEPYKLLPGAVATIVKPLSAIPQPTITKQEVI
A number is an active result; - = inactive; . = not tested or not shown.

SMILES	ABHD5-PLIN5 inh	FN deposition inh	APOBEC3A inh	APOBEC3G inh	ABHD5 PLIN5 conf	HNF4 counter
CN1CCN(C(=S)c2cn(Cc3ccc(Br)cc3)c3ccccc23)CC1	27.6	.	-	-	-	-
CCCS(=O)(=O)c1ncc(Cl)c(C(=O)Nc2ccc(S(=O)(=O)Nc3ncccn3)cc2)n1	32.8	-	-	-	71.1	86.0
Cc1ccc(S(=O)(=O)N(C)C[C@@H]2OCCCC[C@@H](C)Oc3ccc(NC(=O)CCCN(C)C)cc3C(=O)N([C@H](C)CO)C[C@@H]2C)cc1	.	-	.	.	.	.
CO[C@H]1CN(C)C(=O)c2cc(NS(C)(=O)=O)ccc2OC[C@H](C)N(Cc2cccnc2)C[C@H]1C	.	-	.	.	.	.
CC1CCCC(C)N1S(=O)(=O)c1ccc(Cl)cc1 (configuration not stated)	-	-	-	-	.	.
COC(=O)c1ccc(NC(=O)c2nc(S(=O)(=O)Cc3cccc(C)c3)ncc2Cl)cc1	44.3	53.0	-	-	92.0	95.2
COc1cccc(-c2sc3ccccc3c2-c2ccc(OCCN(C)C)cc2)c1	29.7	-	-	-	-	-
Cc1ccc(-c2cc(C(=O)NCc3ccco3)c3ccccc3n2)s1	35.0	.	-	-	-	15.8
Cc1cc2c(c(=O)n1Cc1ccco1)C(c1cccnc1)C(C#N)=C(N)O2 (configuration not stated)	42.1	-	-	-	-	23.9
CC(C)NC(=O)Nc1ccc2c(c1)C(=O)N([C@@H](C)CO)C[C@@H](C)[C@@H](CN(C)C(=O)NC(C)C)OCCCC[C@H](C)O2	.	-	.	.	.	.
CCN(c1ccccc1)S(=O)(=O)c1ccc(C(=O)N(CCCN(C)C)c2nc3cc4c(cc3s2)OCO4)cc1	-	-	-	-	.	.
CCCCCNC(=O)C(c1ccccc1F)n1c(=O)c(-c2ccco2)nc2ccccc21 (configuration not stated)	95.7	-	.	.	56.8	-
CCC(=O)N1C[C@@H](C)[C@@H](OC)CN(C)C(=O)c2ccc(NC(=O)C3CC3)cc2OC[C@@H]1C	.	-	.	.	.	.
Cc1ccc(NC(=O)c2nc(S(=O)(=O)Cc3ccccc3C)ncc2Cl)cc1C	71.7	-	-	-	97.9	97.4
COc1ccc(S(=O)(=O)CC(=O)c2cc3cc(Br)ccc3oc2=O)cc1	33	-	-	-	70	53
COc1ccc(CCNC(=O)CN(c2cccc([N+](=O)[O-])c2)S(C)(=O)=O)cc1OC	81.8	-	-	-	-	-
C[C@H](CO)N1C[C@H](C)[C@@H](CN(C)Cc2ccc(Oc3ccccc3)cc2)Oc2ccc(NC(=O)CCC(F)(F)F)cc2CC1=O	.	-	.	.	.	.
CCCCOc1[nH]c2nc(-c3ccco3)n(Cc3ccco3)c(=N)c2c1C#N	48.0	.	-	-	25.2	47.5
COc1ccc(CCn2c(-c3ccc(Cl)cc3)n[nH]c2=S)cc1OC	-	-	-	-	.	.
Cc1ccc(/C=C/C(=O)Nc2ccc(Oc3ccccc3)cc2)o1	24.2	-	.	.	-	39.0
COc1cc(O)c(C(=O)/C=C/c2ccccc2)c(OC)c1	26.7	.	-	-	50.2	44.2
C=CCn1c(CCn2c3ccccc3c3ccccc32)n[nH]c1=S	-	-	-	-	.	.
O=C(C[C@@H]1C[C@H]2c3cc(NC(=O)Nc4ccccc4F)ccc3O[C@H]2[C@@H](CO)O1)NCc1ccc(Oc2ccccc2)cc1	.	-	.	.	.	.
CC(C)C#Cc1ccc2c(c1)O[C@H](CN(C)C(=O)C1CCC1)[C@@H](C)CN([C@@H](C)CO)S2(=O)=O	.	-	.	.	.	.
N#CCc1c(C#N)c(N)nc(N2CCN(C=O)CC2)c1C#N	23	-	-	-	-	-
SMILES	ABHD5-PLIN5 inh	FN deposition inh	APOBEC3A inh	APOBEC3G inh	ABHD5 PLIN5 conf	HNF4 counter
CN1CCC(=C2c3ccccc3CCc3sccc32)CC1	-	.	-	-	.	.
O=C(/C=C/c1ccccc1)c1ccc2ccccc2c1	52.9	-	.	.	76.0	62.5
COc1ccccc1-c1sc2ccccc2c1-c1ccc(OCCN2CCCCC2)cc1	-	.	-	-	.	.
COc1cccc(S(=O)(=O)N2C[C@@H](O)COC[C@H]3O[C@H](CC(=O)N4CCOCC4)CC[C@@H]32)c1	.	-	.	.	.	.
COc1ccc2c3c(n(C)c2c1)[C@H](CO)N(Cc1ccccc1Cl)CC31CCN(C(=O)CC2CC2)CC1	.	-	.	.	.	.
O=[N+]([O-])c1c(Nc2ccc(O)cc2)cc(N2CCOCC2)c2nonc12	-	-	-	-	.	.
C[C@@H]1CN([C@H](C)CO)C(=O)c2cc(-c3cccnc3)cnc2O[C@@H]1CN(C)C(=O)Cc1cccnc1	.	-	.	.	.	.
COc1cc(/C=C/C(=O)c2ccc([N+](=O)[O-])o2)ccc1O	27.4	-	-	-	95.7	94.2
